Source: ChEMBL document CHEMBL4028832, “Design and synthesis of 1,2,3-triazolo-phenanthrene hybrids as cytotoxic agents” (Bioorg Med Chem Lett, 2017)

Key:
Type in all cases: functional, cell-based
[1] = tested on: MDA-MB-231; assay: Cytotoxicity against human MDA-MB-231 cells after 48 hrs by MTT assay; details: MDA-MB-231, 48 h
In short: (§1)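 The human cancer lines and mouse 4T1 breast cells were treated with compound for 48 h and assessed by MTT assay. IC50 is the concentration giving 50% inhibition. 5-Fluorouracil served as the MTT standard.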

[2] = tested on: MDA-MB-453; assay: Cytotoxicity against human MDA-MB-453 cells after 48 hrs by MTT assay; details: MDA-MB-453, 48 h; in short: as §1
[3] = tested on: HGC-27; assay: Cytotoxicity against human HGC27 cells after 48 hrs by MTT assay; details: HGC-27, 48 h; in short: as §1
[4] = tested on: A549; assay: Cytotoxicity against human A549 cells after 48 hrs by MTT assay; details: A549, 48 h; in short: as §1
[5] = tested on: BT-549; assay: Cytotoxicity against human BT549 cells after 48 hrs by MTT assay; details: BT-549, 48 h; in short: as §1
[6] = tested on: PC-3; assay: Cytotoxicity against human PC3 cells after 48 hrs by MTT assay; details: PC-3, 48 h; in short: as §1
[7] = tested on: HeLa; assay: Cytotoxicity against human HeLa cells after 48 hrs by MTT assay; in short: as §1
[8] = tested on: 4T1; assay: Cytotoxicity against mouse 4T1 cells after 48 hrs by MTT assay; details: 4T1, 48 h; in short: as §1
[9] = tested on: DU-145; assay: Cytotoxicity against human DU145 cells after 48 hrs by MTT assay; details: DU-145, 48 h; in short: as §1

Row | Structure (SMILES) | IC50 [1] | IC50 [2] | IC50 [3] | IC50 [4] | IC50 [5] | IC50 [6] | IC50 [7] | IC50 [8] | IC50 [9]
1 | COc1cc2cc(Cn3cc(COc4cc(OC)c(OC)c(OC)c4)nn3)c3cc(OC)c(OC)cc3c2cc1OC | 19.2 µM | > 20 µM | 14.8 µM | > 20 µM | > 20 µM | > 20 µM | > 20 µM | > 20 µM | > 20 µM
2 | O=c1[nH]cc(F)c(=O)[nH]1 [FLUOROURACIL] | 4.33 µM | – | 14.7 µM | 1.6 µM | – | 1.2 µM | 1.86 µM | – | 2.18 µM
3 | COc1cc2cc(Cn3cc(COc4ccccc4OC)nn3)c3cc(OC)c(OC)cc3c2cc1OC | > 20 µM | > 20 µM | 9.1 µM | > 20 µM | > 20 µM | > 20 µM | 11.2 µM | > 20 µM | > 20 µM
4 | COc1cc2cc(Cn3cc(COc4ccc5c(c4)OCO5)nn3)c3cc(OC)c(OC)cc3c2cc1OC | 12.6 µM | 18.9 µM | 9.5 µM | 14.5 µM | 18.1 µM | 13.2 µM | > 20 µM | 6.5 µM | 16.7 µM
